Experiment [1] deals with Rattus norvegicus. In words: In vivo galactitol inhibitory activity measured by its ability to inhibit galactitol accumulation in diaphragm at 6 mg/Kg/day. It is filed as functional. An outline of the steps: (§1)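 Rats (n = 6) fed 20% galactose for 4 days, with compound given in the diet at the stated mg/kg per day. Galactitol accumulation in lens, sciatic nerve or diaphragm is scored as percent inhibition versus the non-treated group, as means of 3–8 drug-treated tissue samples. Dunnett's multiple comparison test applies; NS means p > 0.05.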

For experiment [2], the system named is Rattus norvegicus. The experiment is described as follows: In vivo galactitol inhibitory activity measured by its ability to inhibit galactitol accumulation in lens at 6 mg/Kg/day. In kind it is functional, Lens of camera-type eye. The note with it: for inhibition in vivo at 6 mg/kg/day: Rattus norvegicus, Lens of camera-type eye. The method, boiled down: as §1

In experiment [3] the test system is Rattus norvegicus. In words: In vivo galactitol inhibitory activity measured by its ability to inhibit galactitol accumulation in sciatic nerve at 6 mg/Kg/day. In kind it is functional. An outline of the steps: (§2)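 Rats (n = 6) fed 20% galactose for 4 days, with compound given in the diet at the stated daily dose. Galactitol accumulation was measured in lens, sciatic nerve and diaphragm, and % inhibition was taken versus the nontreated group. Means are from three to eight drug-treated tissue samples. Dunnett's multiple comparison test was applied, with p > 0.05 reported as not significant.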

In experiment [4] the test system is Rattus norvegicus. In words: In vivo galactitol inhibitory activity measured by its ability to inhibit galactitol accumulation in diaphragm at 10 mg/Kg/day. It is filed as functional. An outline of the steps: as §1
For experiment [5], the system named is Rattus norvegicus. The experiment is described as follows: In vivo galactitol inhibitory activity measured by its ability to inhibit galactitol accumulation in lens at 10 mg/Kg/day. It is filed as functional. The settings on record: Lens of camera-type eye. The method, boiled down:
as §1

Experiment [6] concerns Rattus norvegicus. The experiment is described as follows: In vivo galactitol inhibitory activity measured by its ability to inhibit galactitol accumulation in lens at 3 mg/Kg/day; NS=Not significant (% Inhibition). The settings on record: Lens of camera-type eye. In kind it is functional, organism-based. The method, boiled down: as §1
In experiment [7] the test system is Rattus norvegicus. The experiment is described as follows: In vivo galactitol inhibitory activity measured by its ability to inhibit galactitol accumulation in sciatic nerve at 6 mg/Kg/day; NS=Not significant (% Inhibition). In kind it is functional, organism-based. An outline of the steps:
as §2

The target in experiment [8] is Aldo-keto reductase family 1 member B1 (Bos taurus) (UniProt P16116). In words: In vitro aldose reductase inhibitory activity measured by NADPH-dependent inhibition of glyceraldehyde reduction in a partially purified bovine lens preparation at 10E-7 M. The method, boiled down:
(§3)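 Aldose reductase partially purified from bovine lens. Inhibition of NADPH-dependent glyceraldehyde reduction is measured at the single stated concentration and reported as percent inhibition, the mean of two determinations.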

Experiment [9] relates to Rattus norvegicus. The experiment is described as follows: In vivo galactitol inhibitory activity measured by its ability to inhibit galactitol accumulation in sciatic nerve at 10 mg/Kg/day; NS=Not significant (% Inhibition). It is filed as functional, organism-based. The method, boiled down: as §2
Experiment [10] relates to Rattus norvegicus. The experiment is described as follows: In vivo galactitol inhibitory activity measured by its ability to inhibit galactitol accumulation in diaphragm at 3 mg/Kg/day. It is filed as functional. An outline of the steps:
as §1

The test system of another experiment is Mus musculus. The experiment is described as follows: Antihyperglycemic activity measured as percent decrease in mice plasma glucose at 100 mg/Kg/day. In kind it is functional. The method, boiled down: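 Male db/db (C57BL/KsJ) mice, 4–6 per group, dosed at 100 mg/kg per day. Plasma glucose of the drug-treated group is expressed as percent decrease relative to a vehicle-treated control group. Values are mean ± SE, with p < 0.05 marked.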

Experiment [11] relates to Rattus norvegicus. In words: In vivo galactitol inhibitory activity measured by its ability to inhibit galactitol accumulation in sciatic nerve at 3 mg/Kg/day. It is filed as functional. An outline of the steps:
as §2

The target in experiment [12] is Aldo-keto reductase family 1 member B1 (Bos taurus) (UniProt P16116). The experiment is described as follows: In vitro aldose reductase inhibitory activity measured by NADPH-dependent inhibition of glyceraldehyde reduction in a partially purified bovine lens preparation at 10E-6 M. The method, boiled down:
as §3

Experiment [13] concerns Rattus norvegicus. In words: In vivo galactitol inhibitory activity measured by its ability to inhibit galactitol accumulation in lens at 10 mg/Kg/day; NS=Not significant (% Inhibition). It is filed as functional. The settings on record: Lens of camera-type eye. An outline of the steps: as §1
For experiment [14], the system named is Rattus norvegicus. In words: In vivo galactitol inhibitory activity measured by its ability to inhibit galactitol accumulation in sciatic nerve at 3 mg/Kg/day; NS=Not significant (% Inhibition). It is filed as functional, organism-based. The method, boiled down:
as §2

Experiment [15] deals with Rattus norvegicus. The experiment is described as follows: In vivo galactitol inhibitory activity measured by its ability to inhibit galactitol accumulation in sciatic nerve at 10 mg/Kg/day. In kind it is functional. The method, boiled down:
as §2

In experiment [16] the test system is Rattus norvegicus. The experiment is described as follows: In vivo galactitol inhibitory activity measured by its ability to inhibit galactitol accumulation in lens at 3 mg/Kg/day; NS=Not significant. It is filed as functional, organism-based. The settings on record: Lens of camera-type eye. The method, boiled down: as §1
For experiment [17], the system named is Rattus norvegicus. The experiment is described as follows: In vivo galactitol inhibitory activity measured by its ability to inhibit galactitol accumulation in sciatic nerve at 46 mg/Kg/day; NS=Not significant (% Inhibition). It is filed as functional, organism-based. An outline of the steps: as §2
Experiment [18] has as its system Rattus norvegicus. In words: In vivo galactitol inhibitory activity measured by its ability to inhibit galactitol accumulation in diaphragm at 46 mg/Kg/day; NS=Not significant (% Inhibition). It is filed as functional, organism-based. The method, boiled down: as §1
Experiment [19] has as its system Rattus norvegicus. In words: In vivo galactitol inhibitory activity measured by its ability to inhibit galactitol accumulation in lens at 46 mg/Kg/day. In kind it is functional. The settings on record: Lens of camera-type eye. The method, boiled down: as §1
In experiment [20] the test system is Rattus norvegicus. The experiment is described as follows: In vivo galactitol activity by measuring its ability to inhibit galactitol accumulation in sciatic nerve at 6 mg/Kg/day; NS=Not significant (% Inhibition). It is filed as functional, organism-based. The method, boiled down:
as §1

Experiment [21] concerns Rattus norvegicus. In words: In vivo galactitol inhibitory activity measured by its ability to inhibit galactitol accumulation in lens at 6 mg/Kg/day; NS=Not significant (% Inhibition). In kind it is functional, organism-based. The note with it: Lens of camera-type eye. The method, boiled down:
as §1

For experiment [22], the system named is Rattus norvegicus. The experiment is described as follows: In vivo galactitol inhibitory activity measured by its ability to inhibit galactitol accumulation in lens at 32 mg/Kg/day. It is filed as functional. The note with it: Lens of camera-type eye. The method, boiled down: as §1
The subject of experiment [23] is Rattus norvegicus. In words: In vivo galactitol inhibitory activity measured by its ability to inhibit galactitol accumulation in sciatic nerve at 32 mg/Kg/day. In kind it is functional. The method, boiled down:
as §2

Experiment [24] relates to Rattus norvegicus. The experiment is described as follows: In vivo galactitol inhibitory activity measured by its ability to inhibit galactitol accumulation in diaphragm at 9 mg/Kg/day. It is filed as functional. An outline of the steps: as §1
Experiment [25] concerns Rattus norvegicus. The experiment is described as follows: In vivo galactitol inhibitory activity measured by its ability to inhibit galactitol accumulation in sciatic nerve at 9 mg/Kg/day. It is filed as functional. The method, boiled down:
as §2

For experiment [26], the system named is Rattus norvegicus. The experiment is described as follows: In vivo galactitol inhibitory activity measured by its ability to inhibit galactitol accumulation in lens at 9 mg/Kg/day; NS=Not significant (% Inhibition). In kind it is functional, organism-based. The settings on record: Lens of camera-type eye. The method, boiled down:
as §2

The subject of experiment [27] is Rattus norvegicus. The experiment is described as follows: In vivo galactitol inhibitory activity measured by its ability to inhibit galactitol accumulation in diaphragm at 109 mg/Kg/day. In kind it is functional. The method, boiled down:
as §1

Experiment [28] relates to Rattus norvegicus. The experiment is described as follows: In vivo galactitol inhibitory activity measured by its ability to inhibit galactitol accumulation in lens at 109 mg/Kg/day; NS=Not significant (% Inhibition). It is filed as functional, organism-based. The note with it: Lens of camera-type eye. An outline of the steps: as §1
Experiment [29] deals with Rattus norvegicus. The experiment is described as follows: In vivo galactitol inhibitory activity measured by its ability to inhibit galactitol accumulation in sciatic nerve at 109 mg/Kg/day; NS=Not significant (% Inhibition). It is filed as functional, organism-based. An outline of the steps: as §2

Active and inactive are the calls of the source. The calls are words filed in the database; no cut-off is given here. Some results are limits rather than exact numbers.

With `CN1C(=O)c2ccc(Cl)cc2C12CC(=O)NC2=O` (single isomer, unassigned; (+)), the results for the inhibition in vivo at 6 mg/kg/day in the experiment with Rattus norvegicus [1] and in the experiment on Rattus norvegicus [3] were 67% and 58%, respectively. Further, the Inhibition (in general, the relative decrease from the control value, in per cent) in the experiment on Rattus norvegicus [2] is recorded as 21%.
As for `Cc1ccc2c(c1)C(=O)N(C)C21CC(=O)NC1=O` (stereo unspecified), the inhibition in vivo (in general, the relative decrease from the control value, in per cent) at 10 mg/kg/day with Rattus norvegicus [4] amounted to 47%; with Rattus norvegicus [5], 12%. Moreover, the inhibition result in the experiment with Rattus norvegicus [6], in the experiment with Rattus norvegicus [7] and in the experiment on Rattus norvegicus [9] was “inactive” throughout. Moreover, the inhibition in vivo at 6 mg/kg/day in the experiment on Rattus norvegicus [1] was determined as 39%; in the experiment on Rattus norvegicus [2], 13%. Moreover, the values for the inhibition in experiment [8] and in experiment [12] were 26% and 61%, respectively. For the same compound, the inhibition in vivo at 3 mg/kg/day worked out at 27% in the experiment with Rattus norvegicus [10] and 20% in the experiment with Rattus norvegicus [11]. Also, in the experiment on Mus musculus, the Decrease is on record as below 15%.
Regarding `Cc1cccc2c1C(=O)N(C)C21CC(=O)NC1=O` (stereo unspecified), the inhibition in vivo at 10 mg/kg/day in the experiment on Rattus norvegicus [4] stood at 69%; in the experiment on Rattus norvegicus [13] it was 29%; with Rattus norvegicus [15] (Rattus norvegicus, Sciatic nerve), 63%. Moreover, the inhibition in vivo at 6 mg/kg/day turned out to be 57% with Rattus norvegicus [1] and 28% in the experiment with Rattus norvegicus [2]. The inhibition entry in the experiment with Rattus norvegicus [7], in the experiment on Rattus norvegicus [14] and in the experiment with Rattus norvegicus [16] was “inactive” each time. For the same compound, the values for the inhibition in [8] and in [12] were 11% and 59%, respectively. In the experiment with Rattus norvegicus [15], the Inhibition is 50%. Besides, the inhibition in vivo at 3 mg/kg/day in the experiment on Rattus norvegicus [10] was 37%.
As for `O=C(O)CN1C(=O)c2ccccc2C12CC(=O)NC2=O` (stereo unspecified), the inhibition entry in the experiment on Rattus norvegicus [17] and with Rattus norvegicus [18] was “inactive” throughout. In the experiment with Rattus norvegicus [19], this compound yielded an inhibition in vivo at 46 mg/kg/day of 17%.
Regarding `CN1C(=O)c2ccc(Cl)cc2C12CC(=O)NC2=O` (single isomer, unassigned; (-)), the inhibition entry in the experiment with Rattus norvegicus [20] and in the experiment with Rattus norvegicus [21] was “inactive” throughout. The inhibition (commonly how much of the control response was suppressed) in experiment [8] came out at 0%; in experiment [12], 33%.
`CN1C(=O)c2cccc(Cl)c2C12CC(=O)NC2=O` (stereo unspecified): the inhibition in vivo at 32 mg/kg/day in the experiment with Rattus norvegicus [22] came to 13%; in the experiment on Rattus norvegicus [23] it was 32%. In addition, the values for the inhibition in experiment [8] and in [12] were 19% and 57%, respectively.
Consider `CN1C(=O)c2cc(-c3ccccc3)ccc2C12CC(=O)NC2=O` (stereo unspecified), for which the inhibition in vivo at 9 mg/kg/day came out at 55% in the experiment with Rattus norvegicus [24] and 34% in the experiment on Rattus norvegicus [25]. Moreover, the inhibition result with Rattus norvegicus [6], with Rattus norvegicus [21], with Rattus norvegicus [14] and in the experiment with Rattus norvegicus [26] was “inactive” throughout. Besides, the figures for the inhibition in vivo at 6 mg/kg/day in the experiment on Rattus norvegicus [1] and in the experiment with Rattus norvegicus [3] were 43% and 27%, respectively. Also, the results for the inhibition in experiment [8] and in [12] were 37% and 81%, respectively. In the experiment on Rattus norvegicus [10], this compound gave an inhibition in vivo at 3 mg/kg/day of 29%. Further, in the experiment with Mus musculus, the Decrease is given as below 15%.
`O=C1CC2(C(=O)N1)c1ccccc1C(=O)N2Cc1ccc(Cl)c(Cl)c1` (stereo unspecified) came in with an inhibition in vivo at 109 mg/kg/day in the experiment with Rattus norvegicus [27] of 33%. For the same compound, the inhibition entry with Rattus norvegicus [28] and in the experiment on Rattus norvegicus [29] was “inactive” each time. For the same compound, the inhibition stood at 18% in [8] and 45% in [12]. For the same compound, in the experiment with Mus musculus, the Decrease is listed as 21%.

Values taken from ChEMBL document CHEMBL1126205, “Novel spirosuccinimides with incorporated isoindolone and benzisothiazole 1,1-dioxide moieties as aldose reductase inhibitors and antihyperglycemic agents” (1992).
